Converted amounts (≈) assume the structure as drawn. The source made the active and inactive calls. The rule behind the calls is not given here.
How the values were obtained:
[1] = tested on: Candida albicans; experiment: Antifungal activity against Candida albicans ATCC24433 after 24 hrs by two fold serial dilution method; type: functional; conditions: ATCC24433, 24 h
Summary of the method: (§1)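 Candida grown on Sabouraud dextrose agar at 35 °C for 24 h, adjusted to ~5×10^3 CFU/mL. Two-fold dilutions from 100 to 0.78 μg/mL in Sabouraud dextrose broth, incubated at 35 °C for 24 h. MIC is the lowest concentration inhibiting growth by eye and by OD600. CLSI-based with minor modifications.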

[2] = tested on: Aspergillus brasiliensis; experiment: Antifungal activity against Aspergillus brasiliensis TCC16404 after 48 hrs by two fold serial dilution method; type: functional; conditions: TCC16404, 48 h
Summary of the method: (§2)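 Moulds grown on potato dextrose agar, 30 °C, 4 days; inoculum adjusted to about 5×10^3 CFU/mL. Two-fold serial dilutions in RPMI-1640 broth, 100 to 0.78 μg/mL final, mixed with equal volume of cell suspension; incubated 30 °C, 48 h. MIC = lowest concentration inhibiting growth, judged visually and by OD530.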

[3] = tested on: Klebsiella pneumoniae; experiment: Antibacterial activity against Klebsiella pneumoniae DM4299 by two fold serial dilution method; type: functional
Summary of the method: (§3)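 Broth microdilution (CLSI, minor modifications) in Sabouraud dextrose, Mueller−Hinton or RPMI 1640 broth; two-fold serial dilutions of compound from stock to final 100 to 0.78 μg/mL. MIC taken as lowest concentration giving no visible growth.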

[4] = tested on: Fusarium solani; experiment: Antifungal activity against Fusarium solani 46492 after 48 hrs by two fold serial dilution method; type: functional; conditions: Fusarium solani, 46492, 48 h; summary of the method: as §2
[5] = tested on: Candida albicans; experiment: Synergistic antifungal activity against drug resistant Candida albicans DF2672R after 24 hrs in presence of miconazole by checkerboard assay; type: functional
Summary of the method: (§4)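 Checkerboard combination of each compound with a second antifungal, following a previously reported procedure. FIC = MIC of A in combination/MIC of A alone + MIC of B in combination/MIC of B alone.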

[6] = tested on: Candida albicans; experiment: Antifungal activity against drug resistant Candida albicans DF2672R infected C57BL6 mouse cornea at 0.2% administered topically for every 20 mins during the first hour and every 1 hr during the next 6 hrs by serial dilution method; type: functional
Summary of the method: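 C57BL6 mice aged 7–8 weeks (19–23 g), immunosuppressed with cyclophosphamide 100 mg/kg ip at 4 days and 1 day before infection and on day 1 after. Left cornea scratched under xylazine/ketamine, then 20 μL of ~5×10^7 CFU/mL yeast in PBS applied. Treatment started 1 day later; PBS served as control; four mice per group. Corneal fungal load counted by serial dilution plating on SDA.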

[7] = tested on: Aspergillus fumigatus; experiment: Antifungal activity against Aspergillus fumigatus TCC 90906 after 48 hrs by two fold serial dilution method; type: functional; conditions: TCC 90906, 48 h; summary of the method: as §2
[8] = tested on: Candida albicans; experiment: Fungicidal activity against drug resistant Candida albicans DF2672R at 1 time MIC after 24 hrs by time kill assay; type: functional
Summary of the method: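 Cells at 10^5–10^6 CFU/mL exposed to 1×, 2×, 4× or 8× MIC at 35 °C. Samples taken at 0.5, 1, 2, 4, 8 and 24 h, serially diluted in PBS and plated on SDA. CFU counted after 24 h at 35 °C; biological replicates.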

[9] = tested on: Candida albicans; experiment: Synergistic antifungal activity against drug resistant Candida albicans DF2672R after 24 hrs in presence of natamycin by checkerboard assay; type: functional; summary of the method: as §4
[10] = tested on: Candida albicans; experiment: Antifungal activity against Candida albicans ATCC 10231 after 24 hrs by two fold serial dilution method; type: functional; conditions: ATCC 10231, 24 h; summary of the method: as §1
[11] = tested on: Staphylococcus aureus; experiment: Antibacterial activity against Staphylococcus aureus DM4001R by two fold serial dilution method; type: functional; summary of the method: as §3
[12] = Cytotoxicity against human corneal fibroblasts assessed as reduction in cell viability after 4 hrs by LDH assay; type: cell-based; conditions: Corneal fibroblast
Summary of the method: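 LDH release assay on human corneal fibroblasts seeded at 10000 cells per well, exposed to a range of compound concentrations up to 100 μM. 1% Triton X-100 served as positive control and 0.5% DMSO as negative control; biological replicates.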

[13] = tested on: Aspergillus fumigatus; experiment: Antifungal activity against Aspergillus fumigatus TCC MYA3626 after 48 hrs by two fold serial dilution method; type: functional; conditions: TCC MYA3626, 48 h; summary of the method: as §2

Q: Which MIC [1] does the source give for COc1c(OCC(O)CNC(=N)N)cc2oc3cc(OCC(O)CNC(=N)N)c(CC=C(C)C)c(O)c3c(=O)c2c1CC=C(C)C (stereo not drawn) here?
A: The MIC was 0.78 µg/mL (≈ 1.22 µM).

Q: And the MIC [2]?
A: The MIC was 3.13 µg/mL (≈ 4.88 µM).

Q: And the MIC [3]?
A: Its MIC is 25 to 50 µg/mL (≈ 39 to 78 µM).

Q: And the MIC [4]?
A: The MIC was 3.13 µg/mL (≈ 4.88 µM).

Q: And the “fractional inhibitory concentration index (FICI)” value [5]?
A: Its value is 0.88.

Q: And the Activity [6]?
A: Its Activity is 92.8%.

Q: What about the MIC [7] of the same compound?
A: The MIC was 6.25 µg/mL (≈ 9.75 µM).

Q: What about the Activity [8] of the same compound?
A: Its Activity is “Active”.

Q: What about the “fractional inhibitory concentration index (FICI)” value [9] of the same compound?
A: The value was 1.08.

Q: What about the MIC [10] of the same compound?
A: The MIC was 0.78 µg/mL (≈ 1.22 µM).

Q: What about the MIC [11] of the same compound?
A: Its MIC is 1.56 to 3.13 µg/mL (≈ 2.43 to 4.88 µM).

Q: And the IC50 [12]?
A: Its IC50 is over 100 µM.

Q: And the MIC [13]?
A: Its MIC is 6.25 µg/mL (≈ 9.75 µM).

Reference: ChEMBL document CHEMBL4028907, “Semisynthesis and Biological Evaluation of Xanthone Amphiphilics as Selective, Highly Potent Antifungal Agents to Combat Fungal Resistance” (J Med Chem, 2017)
